In the library only some 2.5% were active in any assay of this set; here they are far more common.
SENP8 block-1: SENP8 protease inhibition; AID 2540; inhibition, % at 10 µM; Q96LD8; purified SENP8, Z-RLRGG-aminoluciferin cleavage, luminescence; hit rate 1.2% among 330,000; in the data active = inhibition above about 50%
SENP8 block-2: inhibitors of human SENP8 protease; inhibition, % at 20 µM; AID 602440; recombinant SENP8, Nedd8 substrate fluorescence; hit rate 0.64% among 360,000; in the data active = inhibition mostly above about 40%, no sharp cut-off; inactive = mostly below about 27%
SENP1 inh: blocks the human SENP1 SUMO protease catalytic domain; Q9P0U3; recombinant SENP1 catalytic domain, CyPet-SUMO1-YPet FRET cleavage; inhibition, % at 10 µM; hit rate 0.21% among 360,000; AID 624204;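 active = inhibition at least 30% at 10 µM, raw YFP signal under a set limit, fluorescence ratio 0.5 to 1.5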;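 also: 0% = enzyme with DMSO and 100% = no enzyme wells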
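Compound: 10 µM single point, 0.5% DMSO; Test system: hSENP1 catalytic domain, recombinant; Timing: 50 min reaction at room temperature; Technique: FRET, CFP and YFP emission; Control set: no-enzyme wells low, DMSO-plus-enzyme wells high control.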
SENP6 inh: inhibitors of human SENP6 protease; AID 2599; inhibition, % at 10 µM; Recombinant SENP6 catalytic domain, aminoluciferin luminescence; Q9GZR1; hit rate 1.8% among 330,000;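 active = inhibition above about 50% at the single tested dose, limit read from the data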;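 also: plate controls were DMSO wells with enzyme for no effect and DMSO wells lacking enzyme for full effect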
Target sequence (Q9GZR1 628-1112 limits assumed): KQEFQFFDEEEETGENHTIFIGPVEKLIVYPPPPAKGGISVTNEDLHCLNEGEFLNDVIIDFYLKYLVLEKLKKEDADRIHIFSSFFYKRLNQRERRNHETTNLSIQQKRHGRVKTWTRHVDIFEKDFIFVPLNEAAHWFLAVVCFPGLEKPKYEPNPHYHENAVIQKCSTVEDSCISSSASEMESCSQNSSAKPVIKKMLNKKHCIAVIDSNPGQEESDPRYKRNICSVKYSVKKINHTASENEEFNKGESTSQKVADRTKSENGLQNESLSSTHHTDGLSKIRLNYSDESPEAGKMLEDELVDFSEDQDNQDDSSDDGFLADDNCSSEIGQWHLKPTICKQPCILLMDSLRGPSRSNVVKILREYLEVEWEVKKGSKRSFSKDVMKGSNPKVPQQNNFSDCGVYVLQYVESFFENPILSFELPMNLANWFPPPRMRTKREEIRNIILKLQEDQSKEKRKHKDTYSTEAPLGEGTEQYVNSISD
SENP7 inh: inhibitors of human SENP7 protease; Q9BQF6; recombinant SENP7, Z-RLRGG-aminoluciferin luminescence, 40 min; inhibition, % at 5 µM; hit rate 1.5% among 330,000;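 active = inhibition above about 50% at the single test dose, limit read from the data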;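 also: plate controls were DMSO with enzyme for no effect and no enzyme buffer wells for full effect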
SENP1 inh conf: confirmation of human SENP1 SUMO protease inhibitors | recombinant SENP1, CyPet-SUMO1-YPet FRET cleavage | inhibition, % at 10 µM | shares compounds with SENP1 inh | hit rate 34% among 520; in the data active = inhibition mostly above about 35%, no sharp cut-off; inactive = mostly below about 32%;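 also: 0% = enzyme with DMSO and 100% = no enzyme control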
SENP1 kin conf: SENP1 (human) inhibition, kinetic confirmation; recombinant SENP1, CyPet-SUMO1-YPet FRET kinetic cleavage; hit rate 26% among 520; inhibition, % at 10 µM; shares compounds with SENP1 inh; in the data active = inhibition mostly above about 32%, no sharp cut-off; inactive = mostly below about 29%;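 also: 0% = DMSO with enzyme and 100% = no enzyme substrate only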
Starred values were filed as active, the others as inactive.

`COc1cc(NC2=Nc3cccc4cccc2c34)cc(OC)c1OC` gave SENP8 block-1 4, SENP8 block-2 17, SENP1 inh 68*, SENP6 inh -2, SENP7 inh -5, SENP1 inh conf 39* and SENP1 kin conf 22.
For O=C(Nc1ccccc1Cl)O/N=C/c1ccc(F)cc1 the results were SENP8 block-2 17 and SENP1 inh 4.
Oc1ccccc1NCC(O)Cn1ccc2ccccc21 (centres undefined) was read as SENP8 block-1 1, SENP8 block-2 30, SENP1 inh 37*, SENP6 inh 10, SENP7 inh 5, SENP1 inh conf 5 and SENP1 kin conf 1.
For CC(=O)Nc1ccc(C(=O)Nc2ccc3c(c2)OCO3)cc1 the results were SENP8 block-1 -6, SENP8 block-2 1, SENP1 inh 2, SENP6 inh -7 and SENP7 inh 7.
COc1ccc(CN2CCN(CCC(C)C)C(CCO)C2)cc1Cn1cncn1 (centres undefined) was read as SENP8 block-1 -2, SENP8 block-2 13, SENP1 inh 1, SENP6 inh 4 and SENP7 inh 2.
`CC(=O)N1CC(C)Sc2ccc(S(=O)(=O)NC(C)c3ccccc3)cc21` (centres undefined) gave SENP8 block-1 -1, SENP8 block-2 21, SENP1 inh -1, SENP6 inh -11 and SENP7 inh 13.
For COc1ccc(-c2ccc3c(c2)S(=O)(=O)c2cccc(C(=O)NCc4ccccc4Cl)c2C3=O)cc1OC the results were SENP8 block-1 0, SENP8 block-2 2, SENP1 inh 58*, SENP6 inh -14, SENP7 inh 7, SENP1 inh conf 15 and SENP1 kin conf 17.
For CSc1nnc(C(C)(C)C)c(=O)n1/N=C/c1c(O)ccc2ccccc12 the results were SENP8 block-1 -5, SENP8 block-2 17, SENP1 inh 33*, SENP6 inh -4, SENP7 inh 1, SENP1 inh conf -7 and SENP1 kin conf 3.
O=C(Nc1ccccc1)Nc1ccno1 was read as SENP8 block-1 -4, SENP8 block-2 12, SENP1 inh 2, SENP6 inh -3 and SENP7 inh 15.
Screening C(=NN1CCCCCC1)c1ccccc1 returned SENP8 block-2 11 and SENP1 inh 1.
`CC(=O)c1sc(NC(=O)c2ccco2)nc1-c1ccccc1` gave SENP8 block-1 -15, SENP8 block-2 3, SENP1 inh -9, SENP6 inh 5 and SENP7 inh -11.
COc1cc(CC(=O)NCC2CCCCC2)cc(OC)c1OC was read as SENP8 block-1 -4, SENP8 block-2 20, SENP1 inh 1, SENP6 inh -4 and SENP7 inh -10.
`O=C(N/N=C/c1ccccc1C(=O)O)c1cccc(S(=O)(=O)N2CCCCC2)c1` gave SENP8 block-1 -6, SENP8 block-2 4, SENP1 inh 0, SENP6 inh -10 and SENP7 inh 8.
For COC(=O)Nc1sc2c(c1C(N)=O)CCC(C)C2 (centres undefined) the results were SENP8 block-1 -7, SENP8 block-2 17, SENP1 inh 41*, SENP6 inh 5, SENP7 inh -2, SENP1 inh conf -8 and SENP1 kin conf 2.
For COc1cccc(CNC(=O)Cc2ccc(-c3ccccc3)cc2)c1 the results were SENP8 block-1 8, SENP8 block-2 -27, SENP1 inh 55*, SENP6 inh 18, SENP7 inh 1, SENP1 inh conf 18 and SENP1 kin conf 20.
`O=C(C[n+]1cccc2ccccc21)c1ccc(Cl)cc1` gave SENP8 block-1 3, SENP8 block-2 -27, SENP1 inh 43*, SENP6 inh -7, SENP7 inh -5, SENP1 inh conf 4 and SENP1 kin conf 6.
`CCN=c1scc(-c2cccs2)n1/N=C/c1cc(OC)ccc1O` gave SENP8 block-2 -22, SENP1 inh 52*, SENP1 inh conf 146* and SENP1 kin conf 82*.

Screening results (PubChem)
